Measurements reported in ChEMBL document CHEMBL1137220, “2-(2-(dimethylaminomethyl)phenoxy)-5-iodophenylamine: an improved serotonin transporter imaging agent” (J Med Chem, 2004).
Several values for one entry are separate records, joined by “and”; a condition that tells them apart may be missing. Equal values may be shown once.

Experiments:
[1] = Biodistribution in rat lung was determined after 60 min of intravenous administration of the compound; [125I]- is used as radioactive isotope; format: ADME, organism-based; details: in vivo, 1 h
Summary of the method: (§1)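 Rats under ether anesthesia, three per group, received 10 μCi tracer in 0.2 mL saline into the femoral vein. They were killed by cardiac excision under ether at each time point. Organs were removed, weighed and counted. Percent dose per organ was calculated against a 1%-of-injected-dose standard counted at the same time.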

[2] = Regional brain distribution in rat hippocampus was determined after 120 min of intravenous administration of the compound; [125I]- is used as radioactive isotope; format: ADME, tissue-based; details: in vivo, 2 h
Summary of the method: (§2)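 Rats, three per group, injected with 10 μCi tracer in 0.2 mL saline via the femoral vein under ether anesthesia and killed by cardiac excision at the stated time. Cortex (frontal plus occipital), striatum, hippocampus, cerebellum and hypothalamus were dissected, weighed and gamma-counted. Values are % dose/g, calculated by comparison with counts of a 100-fold diluted aliquot of the injected dose.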

[3] = Regional brain distribution in rat hippocampus was determined after 240 min of intravenous administration of the compound; [125I]- is used as radioactive isotope; format: ADME, tissue-based; details: in vivo, 4 h; summary of the method: as §2
[4] = Biodistribution in rat brain was determined after 120 min of intravenous administration of the compound; [125I]- is used as radioactive isotope; format: ADME, organism-based; details: in vivo, 2 h; summary of the method: as §1
[5] = Distribution ratio in cortex and cerebellum was determined after 120 min of intravenous administration of the compound; [125I]- is used as radioactive isotope; format: ADME, tissue-based; details: rat, 2 h
Summary of the method: (§3)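 After femoral-vein injection of 10 μCi [¹²⁵I] tracer in 0.2 mL saline under ether anaesthesia (three rats per group), brain regions were dissected, weighed and counted: cortex (frontal plus occipital), hippocampus, hypothalamus and cerebellum. %dose/g was calculated against a diluted injected-dose standard. Ratio = (region − cerebellum)/cerebellum on a %dose/g basis, with cerebellum as the background region.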

[6] = Biodistribution in rat thyroid was determined after 6 hours of intravenous administration of the compound; [125I]- is used as radioactive isotope; format: ADME, organism-based, Thyroid gland; details: in vivo
Summary of the method: (§4)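 Rats, three per group, under ether anaesthesia, received 10 μCi of [¹²⁵I]-labelled tracer in 0.2 mL saline into the femoral vein. They were killed by cardiac excision under ether at each time point. Organs were removed, weighed and counted. Percent dose per organ was calculated against counts of a 1% aliquot of the injected dose (100-fold diluted) counted at the same time.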

[7] = Regional brain distribution in rat cerebellum was determined after 120 min of intravenous administration of the compound; [125I]- is used as radioactive isotope; format: ADME, tissue-based; details: in vivo, 2 h; summary of the method: as §2
[8] = biological target: Sodium-dependent serotonin transporter (Homo sapiens, UniProt P31645); assay: Binding affinity for serotonin transporter expressed in […] cells; format: cell-based
Summary of the method: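 Membranes from confluent pig kidney LLC-PK₁ cells stably expressing the respective transporter, homogenized and pelleted, 30–40 μg protein. Incubated with 0.4 nM [¹²⁵I]IPT or [¹²⁵I]IDAM and 8–10 competitor concentrations (10⁻¹⁰ to 10⁻⁵ M) in 50 mM Tris-HCl pH 7.4, 120 mM NaCl, 0.1% BSA, 1 h at room temperature. Nonspecific binding was defined with 10 μM CFT for IPT and 1 μM IDAM for IDAM. Filtration, gamma counting, nonlinear regression for Ki.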

[9] = Distribution ratio in cortex and cerebellum was determined after 11 hrs of intravenous administration of the compound; [125I]- is used as radioactive isotope; format: ADME, tissue-based; details: rat; summary of the method: as §3
[10] = Biodistribution in rat muscle was determined after 6 hours of intravenous administration of the compound; [125I]- is used as radioactive isotope; format: ADME, organism-based, Muscle tissue; details: in vivo; summary of the method: as §4
[11] = Biodistribution in rat heart was determined after 2 min of intravenous administration of the compound; [125I]- is used as radioactive isotope; format: ADME, organism-based; details: in vivo; summary of the method: as §1
[12] = Distribution ratio in hippocampus and cerebellum was determined after 120 min of intravenous administration of the compound; [125I]- is used as radioactive isotope; format: ADME, tissue-based; details: rat, 2 h; summary of the method: as §3
[13] = Regional brain distribution in rat hypothalamus was determined after 6 hours of intravenous administration of the compound; [125I]- is used as radioactive isotope; format: ADME, tissue-based; details: in vivo; summary of the method: as §2
[14] = Regional brain distribution in rat hippocampus was determined after 11 hours of intravenous administration of the compound; [125I]- is used as radioactive isotope; format: ADME, tissue-based; details: in vivo; summary of the method: as §2
[15] = Biodistribution in rat skin was determined after 30 min of intravenous administration of the compound; [125I]- is used as radioactive isotope; format: ADME, organism-based, Zone of skin; details: in vivo, 0.5 h; summary of the method: as §4
[16] = Distribution ratio in striatum and cerebellum was determined after 6 hrs of intravenous administration of the compound; [125I]- is used as radioactive isotope; format: ADME, tissue-based; details: rat
Summary of the method: (§5)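 Rats, three per group, given 10 μCi tracer in 0.2 mL saline into the femoral vein under ether anesthesia, then killed by cardiac excision at the stated time. Brain regions were dissected, weighed and counted. Percent dose/g was calculated against a 1% diluted aliquot of the injected dose. The ratio is (region − cerebellum)/cerebellum on a % dose/g basis, with cerebellum as background.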

[17] = Distribution ratio in hypothalamus and cerebellum was determined after 2 min of intravenous administration of the compound; [125I]- is used as radioactive isotope; format: ADME, tissue-based; details: rat; summary of the method: as §3
[18] = Biodistribution in rat brain was determined after 2 min of intravenous administration of the compound; [125I]- is used as radioactive isotope; format: ADME, organism-based; details: in vivo; summary of the method: as §1
[19] = Biodistribution in rat spleen was determined after 2 min of intravenous administration of the compound; [125I]- is used as radioactive isotope; format: ADME, organism-based; details: in vivo; summary of the method: as §4
[20] = Distribution ratio in cortex and cerebellum was determined after 2 min of intravenous administration of the compound; [125I]- is used as radioactive isotope; format: ADME, tissue-based; details: rat; summary of the method: as §3
[21] = Regional brain distribution in rat hypothalamus was determined after 11 hours of intravenous administration of the compound; [125I]- is used as radioactive isotope; format: ADME, tissue-based; details: in vivo; summary of the method: as §2
[22] = Regional brain distribution in rat striatum was determined after 120 min of intravenous administration of the compound; [125I]- is used as radioactive isotope; format: ADME, tissue-based; details: in vivo, 2 h; summary of the method: as §2
[23] = Biodistribution in rat kidney was determined after 120 min of intravenous administration of the compound; [125I]- is used as radioactive isotope; format: ADME, organism-based; details: in vivo, 2 h; summary of the method: as §1
[24] = Biodistribution in rat thyroid was determined after 120 min of intravenous administration of the compound; [125I]- is used as radioactive isotope; format: ADME, organism-based, Thyroid gland; details: in vivo, 2 h; summary of the method: as §4
[25] = Regional brain distribution in rat hypothalamus was determined after 240 min of intravenous administration of the compound; [125I]- is used as radioactive isotope; format: ADME, tissue-based; details: in vivo, 4 h; summary of the method: as §2
[26] = Biodistribution in rat heart was determined after 6 hours of intravenous administration of the compound; [125I]- is used as radioactive isotope; format: ADME, organism-based; details: in vivo; summary of the method: as §1
[27] = Regional brain distribution in rat striatum was determined after 6 hours of intravenous administration of the compound; [125I]- is used as radioactive isotope; format: ADME, tissue-based; details: in vivo; summary of the method: as §2
[28] = Biodistribution in rat thyroid was determined after 24 hours of intravenous administration of the compound; [125I]- is used as radioactive isotope; format: ADME, organism-based, Thyroid gland; details: in vivo; summary of the method: as §4
[29] = Distribution ratio in hypothalamus and cerebellum was determined after 30 min of intravenous administration of the compound; [125I]- is used as radioactive isotope; format: ADME, tissue-based; details: rat, 0.5 h; summary of the method: as §5
[30] = Regional brain distribution in rat cerebellum was determined after 2 min of intravenous administration of the compound; [125I]- is used as radioactive isotope; format: ADME, tissue-based; details: in vivo; summary of the method: as §2
[31] = Biodistribution in rat spleen was determined after 11 hours of intravenous administration of the compound; [125I]- is used as radioactive isotope; format: ADME, organism-based; details: in vivo; summary of the method: as §4

Chain of Sodium-dependent serotonin transporter (P31645 whole entry): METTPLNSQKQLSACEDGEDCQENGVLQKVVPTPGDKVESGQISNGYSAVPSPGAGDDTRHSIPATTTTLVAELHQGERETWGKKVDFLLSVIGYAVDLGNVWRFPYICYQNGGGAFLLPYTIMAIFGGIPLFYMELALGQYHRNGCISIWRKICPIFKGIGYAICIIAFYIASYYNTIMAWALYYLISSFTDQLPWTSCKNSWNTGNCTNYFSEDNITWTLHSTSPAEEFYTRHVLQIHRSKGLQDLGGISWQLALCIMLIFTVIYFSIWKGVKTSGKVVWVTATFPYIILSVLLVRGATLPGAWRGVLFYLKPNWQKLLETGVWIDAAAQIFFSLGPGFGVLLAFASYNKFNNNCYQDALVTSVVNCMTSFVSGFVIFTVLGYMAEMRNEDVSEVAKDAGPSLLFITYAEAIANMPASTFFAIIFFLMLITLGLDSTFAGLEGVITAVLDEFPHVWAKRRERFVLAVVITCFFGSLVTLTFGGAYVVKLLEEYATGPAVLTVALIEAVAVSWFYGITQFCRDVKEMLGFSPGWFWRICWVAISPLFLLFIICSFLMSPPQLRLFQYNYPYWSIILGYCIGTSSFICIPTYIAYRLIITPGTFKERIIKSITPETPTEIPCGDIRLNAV

CN(C)Cc1ccccc1Oc1ccc(I)cc1N
Dose [1]: 1.79% | Dose/g [2]: 0.65% | Dose/g [3]: 0.2% | Dose [4]: 1.08% | Dose/g [5]: 1.48% | Dose [6]: 2.68% | Dose/g [7]: 0.21% | Ki [8]: 0.37 nM | Dose/g [9]: 0% | Dose [10]: 5.01% | Dose [11]: 1.51% | Dose/g [12]: 2.19% | Dose/g [13]: 0.09% | Dose/g [14]: 0.01% | Dose [15]: 11.3% | Dose/g [16]: 1.56% | Dose/g [17]: 0.24% | Dose [18]: 1.77% | Dose [19]: 0.44% | Dose/g [20]: 0.56% | Dose/g [21]: 0.01% | Dose/g [22]: 0.72% | Dose [23]: 1.24% | Dose [24]: 0.96% | Dose/g [25]: 0.32% | Dose [26]: 0.08% | Dose/g [27]: 0.068% | Dose [28]: 4.61% | Dose/g [29]: 1.06% | Dose/g [30]: 0.79% and 0.64% | Dose [31]: 0.09%
